Source: PubChem BioAssay (Johns Hopkins Ion Channel Center)
This is a sample that favours compounds with a hit; in the whole collection about 3.7% have one here.
hERG protect: compounds protecting human hERG from proarrhythmic drug block; Q12809; activation (rescue from dofetilide block), less the hit threshold, % at 10 µM; CHO-hERG, FluxOR thallium flux, dofetilide IC70 present; 0.51% of 310,000 active;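 active = activation above the mean of controls blocked by dofetilide plus 5 SD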;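 note: thallium influx through hERG after potassium depolarization seen as dye fluorescence rise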
KCNQ1 act: human KCNQ1 channel potentiation or activation; P51787; CHO-K1 KCNQ1, thallium flux FluxOR fluorescence; active compounds read high; B-score at 10 µM; 0.35% of 310,000 active; AID 2648;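 active = fluorescence ratio B-score, a plate-corrected score, at least three library SD, with initial intensity B-score within 5 SD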
Target sequence (P51787 whole entry, looked up): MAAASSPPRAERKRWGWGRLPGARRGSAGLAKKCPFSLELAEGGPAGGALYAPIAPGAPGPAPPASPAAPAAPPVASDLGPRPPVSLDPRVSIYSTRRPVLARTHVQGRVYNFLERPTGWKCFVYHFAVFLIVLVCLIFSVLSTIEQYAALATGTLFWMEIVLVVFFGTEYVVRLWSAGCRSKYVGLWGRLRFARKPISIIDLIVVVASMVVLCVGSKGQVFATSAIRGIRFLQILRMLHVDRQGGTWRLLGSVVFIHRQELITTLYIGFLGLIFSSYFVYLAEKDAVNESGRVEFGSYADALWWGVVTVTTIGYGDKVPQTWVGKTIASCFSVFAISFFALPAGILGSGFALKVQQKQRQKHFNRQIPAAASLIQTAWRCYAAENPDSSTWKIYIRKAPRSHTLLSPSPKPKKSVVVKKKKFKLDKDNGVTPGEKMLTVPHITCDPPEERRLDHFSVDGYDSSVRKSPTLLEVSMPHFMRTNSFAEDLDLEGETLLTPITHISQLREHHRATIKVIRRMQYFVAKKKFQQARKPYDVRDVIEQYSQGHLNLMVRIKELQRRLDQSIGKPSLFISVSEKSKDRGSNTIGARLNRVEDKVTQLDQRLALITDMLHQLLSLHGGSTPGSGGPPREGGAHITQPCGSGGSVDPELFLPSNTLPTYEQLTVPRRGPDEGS
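System: CHO-K1 cells stably expressing KCNQ1 / Medium: assay buffer for compound exposure, DMSO matched across wells / Reagent: thallium- and potassium-containing depolarizing buffer / Compound: one concentration, matched DMSO / Incubation: 20 min compound pretreatment at room temperature / Measured by: kinetic FluxOR fluorescence, 10 s baseline plus 110 s post-stimulus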
Kir21 block: Kir2.1 (mouse) channel inhibition | 0.85% of 310,000 active | B-score at 10 µM | HEK293-Kir2.1, FluxOR thallium flux fluorescence; active compounds read low | AID 1672 | P35561;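 active = fluorescence ratio B-score at or below minus 3 SD of library scores, with starting-brightness B-score within 2 SD, cut at about -4.2 in these data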;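 note: channel flux triggered by added potassium and thallium sulfate stimulus; B-score of peak minus minimum fluorescence over baseline after thallium stimulus; more negative B-score means stronger Kir2.1 block with less thallium influx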
KCNK9 inh: human KCNK9 channel inhibition; HEK293 KCNK9, FluxOR thallium flux fluorescence; active compounds read low; B-score at 10 µM; 1.2% of 310,000 active;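 active = ratio B-score over 3 SD below the library mean, with starting fluorescence within 5 SD of its mean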;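 note: negative B-score means less thallium flux so channel inhibition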
KCNQ1 inh: inhibitors of human KCNQ1 potassium channel. P51787. CHO-K1 KCNQ1, FluxOR thallium flux fluorescence; active compounds read high. B-score at 10 µM. 1.3% of 310,000 active;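 active = compounds whose thallium flux B-score, printed positive for inhibition, exceeds three library SD while starting fluorescence stays within three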;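 note: channel opened by potassium depolarization with thallium stimulus after 20 min compound exposure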
KCNK3 inh: human KCNK3 channel inhibition, primary screen. 0.84% of 340,000 active. O14649. B-score at 10 µM. CHO-KCNK3 thallium flux, FluxOR fluorescence; active compounds read low;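 active = B-score under library mean minus 4 SD, starting fluorescence ratio at most library mean plus 5 SD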;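 note: more negative B-score means stronger inhibition of thallium flux through KCNK3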
Hits are given with their value.

For CCOC(=O)c1c(C)n(-c2ccccc2)c2ccc(O)c(CN(C)C)c12 the results were hERG protect inactive, KCNQ1 act inactive, Kir21 block -4.7, KCNK9 inh inactive, KCNQ1 inh inactive and KCNK3 inh inactive.
`CCCCNC(=S)NNC(=O)c1nn(C)c(C)c1Cl` gave hERG protect inactive, KCNQ1 act 17, Kir21 block inactive, KCNK9 inh inactive, KCNQ1 inh inactive and KCNK3 inh inactive.
`CCCCCNCc1ccc(Br)cc1` gave hERG protect inactive, KCNQ1 act inactive, Kir21 block inactive, KCNK9 inh inactive, KCNQ1 inh inactive and KCNK3 inh inactive.
`COc1cc(/C=C2\SC(=S)N(C(Cc3ccccc3)C(=O)O)C2=O)ccc1O` (stereo unspecified) gave hERG protect inactive, KCNQ1 act inactive, Kir21 block -4.5, KCNK9 inh inactive, KCNQ1 inh inactive and KCNK3 inh inactive.
For CS(=O)(=O)C1=NSC2=NC(=O)/C(=C\c3cccn3-c3ccccc3Cl)C(=N)N21 the results were hERG protect inactive, KCNQ1 act inactive, Kir21 block inactive, KCNK9 inh inactive, KCNQ1 inh 10 and KCNK3 inh inactive.
Screening Cc1nc(NC(=O)c2ccccc2)sc1C1(C)CC(c2ccccc2F)=NO1 (stereo unspecified) returned hERG protect inactive, KCNQ1 act inactive, Kir21 block inactive, KCNK9 inh inactive, KCNQ1 inh inactive and KCNK3 inh inactive.
For CN(C)CCCN(C(=O)CCc1ccccc1)c1nc2c(F)cccc2s1 the results were hERG protect inactive, KCNQ1 act inactive, Kir21 block inactive, KCNK9 inh inactive, KCNQ1 inh inactive and KCNK3 inh inactive.
CCCn1c2ccccc2c2cnn(CC(=O)NCCCN3CCN(c4ccccc4)CC3)c(=O)c21 was read as hERG protect inactive, KCNQ1 act inactive, Kir21 block -4.6, KCNK9 inh inactive, KCNQ1 inh inactive and KCNK3 inh inactive.
Screening COc1ccc(OC)c(NC(=O)C(=O)NNC(=O)c2cccs2)c1 returned hERG protect 5.5, KCNQ1 act inactive, Kir21 block inactive, KCNK9 inh inactive, KCNQ1 inh inactive and KCNK3 inh inactive.
`COC(=O)C1=C(C)N(C)C(=S)N(C)C1c1cccc(Br)c1` (stereo unspecified) gave hERG protect inactive, KCNQ1 act inactive, Kir21 block -5, KCNK9 inh inactive, KCNQ1 inh inactive and KCNK3 inh inactive.
`CCc1nccn1S(=O)(=O)c1ccc2ccc(C)cc2c1` gave hERG protect 27, KCNQ1 act 28, Kir21 block inactive, KCNK9 inh inactive, KCNQ1 inh inactive and KCNK3 inh inactive.
Screening Cc1ccc(-n2c(=S)[nH]c3sc4c(c3c2=O)CCC4)cc1 returned hERG protect inactive, KCNQ1 act 8, Kir21 block inactive, KCNK9 inh inactive, KCNQ1 inh inactive and KCNK3 inh inactive.
For O=C(c1sc2cccc(Cl)c2c1Cl)N1CCN(CCc2ccccn2)CC1 the results were hERG protect inactive, KCNQ1 act inactive, Kir21 block inactive, KCNK9 inh inactive, KCNQ1 inh inactive and KCNK3 inh inactive.
CCCC(=O)Nc1cccn(Cc2ccccc2Br)c1=O was read as hERG protect inactive, KCNQ1 act inactive, Kir21 block inactive, KCNK9 inh inactive, KCNQ1 inh inactive and KCNK3 inh inactive.
Screening CCNc1nc(-c2ccc(Cl)cc2)cs1 returned hERG protect inactive, KCNQ1 act inactive, Kir21 block inactive, KCNK9 inh inactive, KCNQ1 inh inactive and KCNK3 inh inactive.
For Cc1cc(/C=N/n2cnnc2)c(C)n1-c1cc(Cl)ccc1Cl the results were hERG protect inactive, KCNQ1 act 12, Kir21 block inactive, KCNK9 inh inactive, KCNQ1 inh inactive and KCNK3 inh inactive.
CCSc1nc2ccccc2n1Cc1ccccc1F was read as hERG protect inactive, KCNQ1 act inactive, Kir21 block inactive, KCNK9 inh inactive, KCNQ1 inh inactive and KCNK3 inh inactive.
CCc1ccc2[nH]c(C(=O)Nc3ccc(F)cc3Br)cc2c1 was read as hERG protect inactive, KCNQ1 act 8, Kir21 block inactive, KCNK9 inh inactive, KCNQ1 inh inactive and KCNK3 inh inactive.
Screening COc1ccc(NC(C)C(=O)Nc2ccc(C#N)cc2)cc1Cl (stereo unspecified) returned hERG protect inactive, KCNQ1 act inactive, Kir21 block inactive, KCNK9 inh inactive, KCNQ1 inh inactive and KCNK3 inh inactive.
Screening Cc1nc(C)c(C(=O)N2CCCC(C(=O)c3ccc(Cl)cc3C)C2)s1 (stereo unspecified) returned hERG protect inactive, KCNQ1 act inactive, Kir21 block inactive, KCNK9 inh inactive, KCNQ1 inh inactive and KCNK3 inh inactive.
For Cc1nnc(C)n1/N=C/c1cc(Br)cc(Br)c1O the results were hERG protect 12, KCNQ1 act 15, Kir21 block inactive, KCNK9 inh inactive, KCNQ1 inh inactive and KCNK3 inh inactive.
For CC(OC(=O)Cc1coc2ccc3ccccc3c12)C(=O)Nc1ncc(Cl)cc1Cl (stereo unspecified) the results were hERG protect inactive, KCNQ1 act inactive, Kir21 block -5.6, KCNK9 inh inactive, KCNQ1 inh inactive and KCNK3 inh inactive.
`CCCCNC(=O)N1CCOCCOCCN(C(=O)NCCCC)CCOCCOCC1` gave hERG protect inactive, KCNQ1 act inactive, Kir21 block inactive, KCNK9 inh inactive, KCNQ1 inh inactive and KCNK3 inh inactive.
For Cc1ccc(S(=O)(=O)N(Cc2n[nH]c(=S)n2-c2ccccc2)c2ccccc2)cc1 the results were hERG protect inactive, KCNQ1 act inactive, Kir21 block inactive, KCNK9 inh inactive, KCNQ1 inh inactive and KCNK3 inh inactive.
Screening CCCN(CC1CC1)C(=S)Nc1ccccc1F returned hERG protect 11, KCNQ1 act inactive, Kir21 block inactive, KCNK9 inh inactive, KCNQ1 inh inactive and KCNK3 inh inactive.
CC1=C(C)C(=O)C(CCCCC#CCCCC#CCO)=C(C)C1=O was read as hERG protect inactive, KCNQ1 act inactive, Kir21 block inactive, KCNK9 inh inactive, KCNQ1 inh inactive and KCNK3 inh -14.4.
`COc1ccccc1-n1c(SCC(=O)c2ccc(O)cc2O)nc2cc([N+](=O)[O-])ccc21` gave hERG protect inactive, KCNQ1 act inactive, Kir21 block inactive, KCNK9 inh inactive, KCNQ1 inh 6 and KCNK3 inh inactive.
Screening Cc1nn(-c2ccccc2)c(N)c1N=Nc1ccc(Cl)cc1 returned hERG protect inactive, KCNQ1 act inactive, Kir21 block inactive, KCNK9 inh inactive, KCNQ1 inh inactive and KCNK3 inh inactive.
Screening CCN1C(=O)/C(=C/c2cn(-c3ccccc3)nc2-c2cccnc2)SC1=S returned KCNK3 inh -10.
For CCCN(Cc1ccccc1)C(=S)Nc1ccc(F)cc1 the results were hERG protect inactive, KCNQ1 act inactive, Kir21 block inactive, KCNK9 inh inactive, KCNQ1 inh inactive and KCNK3 inh inactive.
Screening COc1ccccc1CC(=O)N1CCCc2cc(C)ccc21 returned hERG protect inactive, KCNQ1 act inactive, Kir21 block -7.3, KCNK9 inh inactive, KCNQ1 inh inactive and KCNK3 inh inactive.
For Cc1ccc2nc(NC(=O)c3ccco3)sc2c1 the results were hERG protect inactive, KCNQ1 act inactive, Kir21 block inactive, KCNK9 inh inactive, KCNQ1 inh inactive and KCNK3 inh inactive.
